Source: ChEMBL document CHEMBL1156438, “Resolvin D1 and its aspirin-triggered 17R epimer. Stereochemical assignments, anti-inflammatory properties, and enzymatic inactivation” (J Biol Chem, 2007)
The source made the active and inactive calls. The calls are words filed in the database; no cut-off is given here.

What was measured:
[1] = test system: Mus musculus; test: Antiinflammatory activity in FVB mouse peritonitis model assessed as reduction in zymosan-induced polymorphonuclear leukocytes infiltration at 10 ng, iv after 4 hrs; type: functional; set-up: scale not given: the % may be the effect or the level left
Procedure, shortened: (§1)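 Male FVB mice, 6–8 weeks, isoflurane-anesthetized; compounds as carboxymethyl esters given iv by tail vein in 100 μl saline (0.05–50 μgkg–1 range), then zymosan A 1 mg/ml ip. Peritoneal lavage at 4 h; cells counted after trypan blue, differentials by Wright-Giemsa cytospin; reduction versus saline vehicle plus zymosan; mean ± S.E., n = 3.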

[2] = test system: Mus musculus; test: Antiinflammatory activity in FVB mouse peritonitis model assessed as reduction in zymosan-induced total leukocyte infiltration at 10 ng, iv after 4 hrs; type: functional; set-up: scale not given: the % may be the effect or the level left; procedure, shortened: as §1
[3] = test system: Mus musculus; test: Antiinflammatory activity in iv dosed FVB mouse peritonitis model assessed as reduction in zymosan-induced polymorphonuclear leukocyte infiltration at after 4 hrs; type: functional, organism-based
[4] = Antiinflammatory activity in human polymorphonuclear leukocytes assessed as inhibition of n-formylmethionylleucylphenylalanine-stimulated transendothelial migration at 10 nM after 15 mins; type: functional; set-up: scale not given: the % may be the effect or the level left
Procedure, shortened: (§2)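 Human PMNs from venous blood (Histopaque 1077/1119 double gradient, NH4Cl lysis, >90% pure) in HBSS pH 7.4, preincubated 15 min at room temperature with 0–1000 nm compound; 10^6 cells added atop HMEC-1 monolayers on Transwell inserts; 100 nm fMLP lower chamber; migration 30 min, 37 °C, quantified by MPO; expressed as % reduction versus untreated PMNs.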

[5] = Antiinflammatory activity in human polymorphonuclear leukocytes assessed as inhibition of n-formylmethionylleucylphenylalanine-stimulated transendothelial migration after 15 mins; settings: 0.25 h
[6] = test system: Mus musculus; test: Antiinflammatory activity in FVB mouse peritonitis model assessed as reduction in zymosan-induced polymorphonuclear leukocyte infiltration at 100 ng, iv after 4 hrs; type: functional; set-up: scale not given: the % may be the effect or the level left; procedure, shortened: as §1
[7] = test system: Mus musculus; test: Antiinflammatory activity in FVB mouse peritonitis model assessed as reduction in zymosan-induced polymorphonuclear leukocyte infiltration at 1 ng, iv after 4 hrs; type: functional, organism-based; procedure, shortened: as §1
[8] = Antiinflammatory activity in human polymorphonuclear leukocytes assessed as inhibition of n-formylmethionylleucylphenylalanine-stimulated transendothelial migration at 1 uM after 15 mins; type: functional; set-up: scale not given: the % may be the effect or the level left; procedure, shortened: as §2

SMILES | Activity [1] | Activity [2] [%] | Activity [3] | Activity [4] [%] | EC50 [5] [nM] | Activity [6] [%] | Activity [7] | Activity [8] [%]
CC/C=C\C[C@@H](O)/C=C/C=C\C=C\C=C\C(=O)[C@@H](O)C/C=C\CCC(=O)O | 41% |  |  |  |  |  |  | 
CC/C=C\C[C@H](O)/C=C/C=C\C=C\C=C\[C@@H](O)[C@@H](O)C/C=C\CCC(=O)O |  | 8 | Dose-dependent effect | 50 | 30 | 35 | Active | 
CC/C=C\C[C@@H](O)/C=C/C=C\C=C\C=C\[C@@H](O)[C@@H](O)C/C=C\CCC(=O)O |  | 23 | Dose-dependent effect | 50 | 30 | 35 | Active | 65
CC/C=C\CC(=O)/C=C/C=C\C=C\C=C\[C@@H](O)[C@@H](O)C/C=C\CCC(=O)O | inactive |  |  |  |  |  |  | 
